From ChEMBL document CHEMBL1158902, “Polyprenylated benzophenones from Garcinia assigu and their potential cancer chemopreventive activities” (J Nat Prod, 2003)

Assays:
Raji [1] = assay: Inhibition of TPA-induced EBV-early antigen activation in human Raji cells at 32 nmol after 48 hrs relative to TPA; assay type: cell-based; set-up: scale not given: the % may be the effect or the level left; conditions: human gammaherpesvirus 4
Method in brief: (§1)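 Raji cells at 10^6 cells/mL were resuspended in RPMI 1640 with 10% FCS. Induction used 4 mM n-butyric acid plus 32 pmol TPA (20 ng/mL), with test compound added in DMSO. After 48 h at 37 °C, EA-positive cells were scored blind, at least 500 cells per assay. Activation is expressed as % of TPA-only control (100%) ± SD.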

Raji [2] = assay: Inhibition of TPA-induced EBV-early antigen activation in human Raji cells at 16 nmol after 48 hrs relative to TPA; assay type: cell-based; set-up: scale not given: the % may be the effect or the level left; conditions: human gammaherpesvirus 4; method in brief: as §1
Raji [3] = assay: Inhibition of TPA-induced EBV-early antigen activation in human Raji cells at 3.2 nmol after 48 hrs relative to TPA; assay type: cell-based; set-up: scale not given: the % may be the effect or the level left; conditions: human gammaherpesvirus 4; method in brief: as §1
Raji [4] = assay: Inhibition of TPA-induced EBV-early antigen activation in human Raji cells at 0.32 nmol after 48 hrs relative to TPA; assay type: cell-based; set-up: scale not given: the % may be the effect or the level left; conditions: human gammaherpesvirus 4; method in brief: as §1
[5] = Cytotoxicity against human Raji cells assessed as cell viability at 32 nmol after 48 hrs by trypan blue assay; assay type: cell-based; conditions: read-out: Activity
Method in brief: (§2)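 Raji cells grown to 10^6 cells/mL, pelleted, and resuspended in RPMI 1640 with 10% FCS. Medium held 4 mM n-butyric acid, 32 pmol TPA (20 ng/mL, in DMSO) and test compound in DMSO. Incubated 48 h at 37 °C. Cell number and viability counted by hemocytometer with Trypan Blue; at least 60% survival required for a valid result.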

[6] = Cytotoxicity against human Raji cells assessed as cell viability at 16 nmol after 48 hrs by trypan blue assay; assay type: cell-based; conditions: read-out: Activity; method in brief: as §2
[7] = Cytotoxicity against human Raji cells assessed as cell viability at 3.2 nmol after 48 hrs by trypan blue assay; assay type: cell-based; conditions: read-out: Activity; method in brief: as §2
[8] = Cytotoxicity against human Raji cells assessed as cell viability at 0.32 nmol after 48 hrs by trypan blue assay; assay type: cell-based; conditions: read-out: Activity; method in brief: as §2
[9] = system: Radical scavenging activity; assay: Antioxidant activity assessed as DPPH radical scavenging activity; assay type: functional
Method in brief: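 Test compound in ethanol mixed with 2 mL of 0.1 mM DPPH solution; held 30 min at room temperature, then absorbance at 520 nm read. EC50 estimated by probit transformation; IC50 as mean ± SD of five replicates.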

Row | Compound | Activity (Raji [1]) | Activity (Raji [2]) | Activity (Raji [3]) | Activity (Raji [4]) | viability at 48 h, 32 nmol [5] | viability at 48 h, 16 nmol [6] | viability at 48 h, 3.2 nmol [7] | viability at 48 h, 0.32 nmol [8] | IC50 [9]
1 | CC(C)=CC[C@H]1C[C@@]23C[C@@H](CC=C(C)C)C(C)(C)[C@@](CC=C(C)C)(C(=O)C(C(=O)c4ccc(O)c(O)c4)=C2OC1(C)C)C3=O [CAMBOGIN] | 17.7% | 56% | 87.1% | 100% | 60% | > 80% | > 80% | > 80% | 13.3 µM
2 | CC1(C)[C@@H](O)CC[C@]2(C)[C@H]3C(=O)C=C4[C@@H]5C[C@@](C)(C(=O)O)CC[C@]5(C)CC[C@@]4(C)[C@]3(C)CC[C@@H]12 [ENOXOLONE] | 15.6% | 54.3% | 100% | 100% | > 80% | > 80% | > 80% | – | –
3 | CC(C)=CC[C@@H]1C[C@@]2(CC=C(C)C)C(=O)[C@](CC=C(C)C)(C(=O)C(C(=O)c3ccccc3)=C2O)C1(C)C [CLUSIANONE] | 17.4% | 53.7% | 87.7% | 100% | 60% | > 80% | > 80% | > 80% | > 100 µM
4 | C=C(C)[C@@H](CC=C(C)C)C[C@@]12C[C@@H](CC=C(C)C)C(C)(C)[C@@](CC=C(C)C)(C(=O)C(C(=O)c3ccc(O)c(O)c3)=C1O)C2=O [GARCINOL] | 14.4% | 47% | 84.9% | 100% | 60% | > 80% | > 80% | > 80% | 10.2 µM
5 | O=C(c1ccc(O)c(O)c1)c1c(O)cc(O)cc1O [MACLURIN] | 0% | 52.7% | 80.2% | 94.3% | 70% | > 80% | > 80% | > 80% | –
6 | VITAMIN E | – | – | – | – | – | – | – | – | 22.8 µM
7 | COc1cc(C(=O)C2=C3OC(C)(C)[C@@H](CC=C(C)C)C[C@@]34C[C@@H](CC=C(C)C)C(C)(C)[C@@](CC=C(C)C)(C2=O)C4=O)ccc1O | 18.5% | 60.1% | 89% | 100% | 60% | > 80% | > 80% | > 80% | > 100 µM
8 | C=C(C)[C@@H](CC=C(C)C)C[C@@]12C[C@@H](CC=C(C)C)C(C)(C)[C@@](CC=C(C)C)(C(=O)C(C(=O)c3ccc(O)c(OC)c3)=C1O)C2=O | 19.7% | 54.9% | 88.1% | 100% | 60% | > 80% | > 80% | > 80% | > 100 µM
